Measurements from ChEMBL document CHEMBL3286196 (J Med Chem, 2014).
The source made the active and inactive calls. The calls are words filed in the database; no cut-off is given here.

Experiments:
HeLa = assay: Cytotoxicity against human HeLa cells assessed as inhibition of proliferation after 48 hrs by MTT assay; format: functional, cell-based
[1] = Cytotoxicity against human […] cells assessed as inhibition of proliferation after 48 hrs by MTT assay; format: functional, cell-based
HepG2 = assay: Cytotoxicity against human HepG2 cells assessed as inhibition of proliferation after 48 hrs by MTT assay; format: functional, cell-based; conditions: HepG2, 48 h
HL-60 [2] = assay: Cytotoxicity against human HL60 cells assessed as inhibition of proliferation after 72 hrs by MTT assay; format: functional, cell-based; conditions: HL-60, 72 h
HL-60 [3] = assay: Cytotoxicity against human HL60 cells assessed as inhibition of proliferation after 48 hrs by MTT assay; format: functional, cell-based; conditions: HL-60, 48 h
[4] = test system: T1, Thioredoxin reductase 1, cytoplasmic (Rattus norvegicus), O89049 [U498C]; assay: Binding affinity to NADPH-reduced rat recombinant TrxR1 U498C mutant after 30 mins by SDS-PAGE
T1 sequence (whole entry): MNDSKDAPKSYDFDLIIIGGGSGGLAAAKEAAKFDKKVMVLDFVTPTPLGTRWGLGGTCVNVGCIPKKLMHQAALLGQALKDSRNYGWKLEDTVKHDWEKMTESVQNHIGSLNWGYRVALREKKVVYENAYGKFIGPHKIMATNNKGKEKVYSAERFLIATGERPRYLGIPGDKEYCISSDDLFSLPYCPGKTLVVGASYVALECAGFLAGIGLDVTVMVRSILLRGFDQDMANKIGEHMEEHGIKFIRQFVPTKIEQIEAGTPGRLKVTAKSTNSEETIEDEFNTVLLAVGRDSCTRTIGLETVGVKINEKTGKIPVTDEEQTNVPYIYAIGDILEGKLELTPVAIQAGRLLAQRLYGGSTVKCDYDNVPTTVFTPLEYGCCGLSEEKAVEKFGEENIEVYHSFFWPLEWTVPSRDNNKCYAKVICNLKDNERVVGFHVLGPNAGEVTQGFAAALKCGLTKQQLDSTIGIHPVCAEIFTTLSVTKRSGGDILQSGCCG
In short: (§1)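 Proteins were reduced, then incubated with the labelling compound for 30 min at room temperature. Samples were separated by SDS-PAGE. The gel was imaged by fluorescence and then stained with Coomassie Blue.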

Rattus norvegicus = species on record: Rattus norvegicus; assay: Binding affinity to NADPH-reduced rat recombinant wild type TrxR after 30 mins by SDS-PAGE; in short: as §1

O=[As][As+](=O)[O-] (centres undefined) [ARSENIC TRIOXIDE] showed an IC50 (HeLa) of over 10 µM, an IC50 [1] of over 10 µM and an IC50 (HepG2) of over 10 µM. The IC50 (HL-60 [2]) was 5.7 µM and the IC50 (HL-60 [3]) was 6.5 µM.
For Nc1ccc([As](=O)(O)O)cc1 [ARSANILIC ACID], the IC50 (HeLa) was over 10 µM, the IC50 [1] was over 10 µM and the IC50 (HepG2) was over 10 µM. For the same compound, the IC50 (HL-60 [2]) was over 10 µM and the IC50 (HL-60 [3]) was over 10 µM.
For Nc1ccc2c3c(cccc13)C(=O)N(CCCCCC(=O)Nc1ccc([As]3SCCCS3)cc1)C2=O, the Activity [4] was “Active” and the Activity (Rattus norvegicus) was “inactive”.
With Nc1ccc2c3c(cccc13)C(=O)N(CCCCCC(=O)Nc1ccc([As](O)O)cc1)C2=O the Activity [4] was “Active” and the Activity (Rattus norvegicus) was “Active”.
